MrgX1 allo act = positive allosteric modulators of MrgX1, primary screen, HEK293 cells, Fluo-4 calcium flux; hit rate 0.63% among 310,000; B-score at 10 µM; Mas-related G-protein coupled receptor member X1 (Homo sapiens), Q96LB2; FDSS; stronger effect = higher value;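 active = plate-corrected calcium response at least 3 library SD above typical, normal starting fluorescence, not activating the receptor alone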;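 note: compound read alongside a low EC10 to EC30 dose of BAM8-22 agonist; peak minus trough fluorescence over baseline measured at the second addition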
Target sequence (Q96LB2 whole entry, looked up): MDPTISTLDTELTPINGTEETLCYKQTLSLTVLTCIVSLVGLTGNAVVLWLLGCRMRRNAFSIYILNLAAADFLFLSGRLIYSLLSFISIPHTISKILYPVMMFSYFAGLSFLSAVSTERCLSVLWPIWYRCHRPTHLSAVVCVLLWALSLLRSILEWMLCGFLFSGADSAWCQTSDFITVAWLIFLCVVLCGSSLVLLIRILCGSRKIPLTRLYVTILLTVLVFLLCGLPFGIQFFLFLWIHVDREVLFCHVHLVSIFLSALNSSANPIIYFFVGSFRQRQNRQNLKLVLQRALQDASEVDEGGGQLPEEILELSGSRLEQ
MrgX1 antagonist = antagonists of human MrgX1 receptor, primary screen, HEK293 cells, Fluo-4 calcium flux; BAM8-22 antagonism; stronger effect = lower value; B-score at 10 µM; Mas-related G-protein coupled receptor member X1 (Homo sapiens), Q96LB2; hit rate 1.3% among 310,000;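 active = calcium-response B-score plate-corrected more than 3 library SD below zero, starting fluorescence within 5 deviations, no agonist response on first addition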;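 note: peak minus trough fluorescence over baseline after final BAM8-22 challenge near maximal dose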
MrgX1 ag = agonists of human MrgX1 receptor, primary screen, HEK293 cells, Fluo-4 calcium flux. Mas-related G-protein coupled receptor member X1 (Homo sapiens), Q96LB2. Fluo-4 calcium fluorescence, agonist mode; stronger effect = higher value. B-score at 10 µM. hit rate 0.44% among 310,000. AID 588627, 2011;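 active = calcium response B-score plate-corrected fluorescence ratio at least 3 library SD, with starting fluorescence B-score inside 5 SD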
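Assay system: stable human MrgX1 HEK293 cell line. Quantity: 15,000 cells per well. Schedule: cells plated overnight, dye loaded 0.5 h 37 °C, 0.5 h room temperature. Detection: Fluo-4 NW calcium-flux fluorescence, kinetic read. Read-out basis: peak-minus-minimum fluorescence over baseline, converted to B scores. Control set: positive and negative control wells on each plate.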
RGS4 block = RGS4 inhibitors, primary screen, cell-based, HEK293 M3R inducible RGS4, calcium flux; Regulator of G-protein signaling 4 (Homo sapiens), P49798; Fluo-4 calcium flux; stronger effect = higher value; triggered by carbachol at its EC20; B-score at 10 µM; hit rate 0.45% among 310,000; AID 463165, 2010;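 active = B-score, a plate-corrected calcium signal, over three deviations above library mean, with baseline fluorescence within five deviations of library mean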;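 note: RGS4 expression induced by doxycycline in cells with stable M3 receptor; B-score is computed from the integrated fluorescence ratio over baseline after carbachol; higher B-score means a larger calcium signal and so more RGS4 inhibition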
Target sequence (P49798 whole entry, looked up): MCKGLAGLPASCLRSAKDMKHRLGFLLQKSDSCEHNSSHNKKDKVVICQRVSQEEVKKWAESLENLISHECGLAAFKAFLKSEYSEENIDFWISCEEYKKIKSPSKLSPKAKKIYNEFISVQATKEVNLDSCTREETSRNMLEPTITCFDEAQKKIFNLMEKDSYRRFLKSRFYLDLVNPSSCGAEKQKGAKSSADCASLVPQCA
RGS4 act = RGS4 potentiators or activators, primary screen, cell-based, HEK293 M3R inducible RGS4, calcium flux; carbachol calcium flux Fluo4; stronger effect = lower value; B-score at 10 µM; hit rate 0.92% among 310,000; AID 463111, 2010;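 active = B-score of the integrated calcium signal more than 4 SD below the library mean, with starting fluorescence not abnormally high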;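 note: negative B-score means reduced calcium response which marks RGS4 activation or potentiation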
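Test system: HEK293 cells with stable M3R and inducible RGS4; also added: carbachol at ECmax as muscarinic agonist stimulus; schedule: dye loading 30 min 37 °C, buffer rest 30 min RT; technique: kinetic calcium fluorescence imaging with Fluo4-AM dye, 2 µM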
RGS4 act valid = reduced carbachol calcium response, RGS4-induced M3R cells, confirmation, RGS4 activator project, cell-based, HEK293 M3R/RGS4 inducible, calcium flux, duplicate; shares compounds with RGS4 act; carbachol calcium flux Fluo4; inhibition, % at 10 µM; hit rate 89% among 1,100;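 active = inhibition above 3 SD of the buffer control wells, cut at about 41% in these data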;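 note: signal is the integrated peak-minus-minimum Fluo4 fluorescence over baseline ratio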
M3R Ca counter = counter-screen for RGS4 activators: effect in non-induced cells; HEK293 M3R non-induced RGS4, Fluo4 calcium flux; after carbachol challenge at its EC90; inhibition, % at 10 µM; shares compounds with RGS4 act; hit rate 82% among 1,100; AID 602283;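 active = inhibition exceeding 3 SD of buffer-only control wells, cut at about 26% in these data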;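 note: percent drop in integrated peak-minus-baseline over baseline Fluo4 ratio after carbachol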
* hit, by the source's call; i = inactive; . = no result shown. Sampled rows, rich in hits. Any-hit rate of the full collection: about 3.5%.

SMILES	MrgX1 allo act	MrgX1 antagonist	MrgX1 ag	RGS4 block	RGS4 act	RGS4 act valid	M3R Ca counter
COc1ccc(OC)c(C2C(C#N)=C(N)Oc3c2c(C)nn3-c2ccc(C)cc2)c1 (stereo unspecified)	i	i	i	i	i	.	.
Cc1c(NC(=S)N/N=C/c2ccc(Br)cc2)c(=O)n(-c2ccccc2)n1C	i	i	i	i	i	.	.
COC(=O)c1ccc(CN2CCC(Oc3ccc(C(=O)N4CCCCC4)cc3)CC2)cc1	i	i	i	i	-9.9*	92*	80*
CCCc1nc(SCC(=O)c2ccccc2)c2c(=O)n(C)c(=O)n(C)c2n1	i	i	i	i	-7.8*	94*	91*
O=C(/C=C/Nc1ccc(F)c(F)c1)c1cccs1	i	i	i	i	i	.	.
NC(=O)c1cc2ccncc2c2ccccc12	i	i	i	i	i	.	.
CSc1ncccc1C(=O)NCCc1ccccc1	i	i	i	i	i	.	.
CN1c2ccccc2C(C)(C)C12CC(c1ccc(S(=O)(=O)N3CCCCC3)cc1)=NO2 (stereo unspecified)	i	i	i	i	i	.	.
O=C(Cc1ccon1)c1ccc(O)cc1O	i	i	i	i	i	.	.
CC1CCN(CCCCOc2ccccc2-c2ccccc2)CC1	i	i	i	i	-8.4*	72*	84*
O=C(NCc1ccon1)C1CCC(=O)N(CCc2ccc(Cl)cc2)C1 (stereo unspecified)	i	i	i	i	i	.	.
O=C1c2ccccc2NC(c2ccc(-c3ccc(Br)cc3)o2)N1O (stereo unspecified)	i	i	i	i	i	.	.
Cc1nc2c(o1)CCc1ccccc1C2N1CCN(C)CC1 (stereo unspecified)	i	i	i	i	-11*	95*	91*
Cc1ccc(S(=O)(=O)CC(=O)Nc2nc(-c3ccccc3)cs2)cc1	i	i	i	i	i	.	.
O=C(NCCSCc1ccccc1)c1ccc(C2SCC(=O)N2Cc2ccccc2)cc1 (stereo unspecified)	i	i	i	i	-11*	88*	42*
CCCCN1C(=O)C(=O)N(CC(=O)Nc2cc(S(=O)(=O)N(C)C)ccc2C)C1=O	i	i	i	i	i	.	.
O=C1CC2c3ccccc3C1C1C(=O)N(Cc3ccccc3)C(=O)C21 (stereo unspecified)	i	i	i	i	i	.	.
CCc1cccc(NC(=O)CCC(=O)N2CCSc3ccccc32)c1	i	i	i	i	i	.	.
CCCCCCOc1ccc(/C(N)=N/O)cc1	i	i	i	i	i	.	.
CCOc1ccc(CN(C)c2nc(-c3cccnc3)nc3ccccc23)cc1OC	i	i	i	i	-9.2*	76*	43*
CCOC(=O)c1cnc2ccc(C(=O)OC)cc2c1Nc1ccc(C(=O)O)cc1	i	i	i	i	i	.	.
COc1cccc(CN2CCCC(C(=O)Nc3ccc(-c4cscn4)cc3)C2)c1 (stereo unspecified)	i	i	i	i	-9.9*	92*	62*
Cc1c(OCC(=O)N(C)C)ccc2c3c(c(=O)oc12)CCCCC3	i	i	i	i	-7.9*	64*	32*
Cc1sc2cc3c(c(C(=O)c4ccccc4)[n+]2c1C)-c1cccc2cccc-3c12	i	i	i	i	-14*	92*	91*
O=C(Nc1ccnn1C1CCN(C(=O)c2cnsn2)CC1)c1cccc(F)c1	i	i	i	i	i	.	.
SMILES	MrgX1 allo act	MrgX1 antagonist	MrgX1 ag	RGS4 block	RGS4 act	RGS4 act valid	M3R Ca counter
Cc1nc(-c2ccc(S(=O)(=O)Oc3ccc(Cl)cc3Cl)s2)cs1	i	i	i	i	-8.4*	89*	71*
CCOC(=O)c1ccc(CNCc2ccccc2)cc1	i	i	i	i	-12*	87*	29*
COc1cccc(C2C3CN(C)CC=C3C(C#N)=C(N)C2(C#N)C#N)c1OC (stereo unspecified)	i	i	i	i	-8*	54*	46*
c1ccc(Cn2c3ccccc3c3nnc(SCCN4CCCCC4)nc32)cc1	i	i	i	i	-11*	93*	90*
COc1ccc(/C=C/CN2CCC(CO)(Cc3ccccc3Cl)CC2)cc1	i	i	i	i	-9.7*	89*	40*
N#Cc1ccccc1NC(=O)c1ccc2c(Cl)c3c(nc2c1)CCCC3	i	i	i	i	-8.1*	72*	47*
Cc1ccc(-c2csc(=Nc3cccnc3)n2CCCn2ccnc2)cc1C	i	i	i	i	-8.8*	92*	93*
CC(=O)Cc1nsc(NC(=O)c2ccccc2Cl)n1	i	i	i	i	i	.	.
CN1CCCN(C(=O)CC(c2ccccc2)c2ccccc2)CC1	i	i	i	i	-8.1*	88*	47*
O=C(CCN1C(=O)/C(=C\c2cccs2)SC1=S)Nc1ccc(C(=O)O)cc1	i	i	i	i	i	.	.
CN(c1ccc(C(=O)N2CCN(Cc3ccccc3)CC2)cc1)S(=O)(=O)c1ccc(Cl)cc1	i	i	i	i	i	.	.
CC1CCN(CCCNC(=O)C2CCC(CNS(=O)(=O)c3ccccc3)CC2)CC1 (stereo unspecified)	i	i	i	i	i	.	.
Cc1cccc2c1Sc1ccc(Cl)cc1CC2N1CCNCC1 (stereo unspecified)	i	i	i	i	-7.6*	93*	96*
COC(=O)C/C(N)=C(\C#N)C(=O)OC	i	i	i	i	i	.	.
Cc1ccc(C(=O)N2CCN(c3ccc(NC(=O)COc4ccccc4C)cc3)CC2)cc1	i	i	i	i	-8.4*	61*	39*

Compound activity as filed in PubChem.
